In series [1] the test system is p-tau-treated SH-SY5Y cells. Kind of series: Cytoprotective activity against p-tau, cell viability. In kind it is cell-based, human. Particulars: 0.5 μM p-tau overnight, compound 8 μM. An outline of the steps:
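SH-SY5Y cells (passage 8–19; EMEM/F12, 10% FBS, 1% Pen-Strep) seeded 40,000/well in 24-well plates and grown overnight. Pretreated with test compound for 12 h, then exposed overnight to recombinant p-tau (E. coli BL21-expressed, heat-treated, TEV-cleaved). CCK-8 added for 2 h at 37 °C; OD read at 450 nm. Normalized to no-treatment mean; relative viability expressed against p-tau-only treatment.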

The next series deals with p-tau (Homo sapiens, UniProt P10636). Nature of the series: Transmission electron microscopy of p-tau. Particulars: p-tau 10 μM, 24 h incubation, 37 °C, Tris pH 7.4.
The subject of a further series is SH-SY5Y cells. Nature of the series: Cytotoxicity of the ligands alone, cell viability. In kind it is cell-based. Particulars: 8 μM.
The test system of series [2] is ATF4, CHOP, GADD34, TRB3 expression in SH-SY5Y cells. Nature of the series: qRT-PCR of ER stress-associated pro-apoptotic factors in p-tau-treated cells. In kind it is cell-based, human. Particulars: p-tau 0.5 μM plus ligand 5 μM, 24 h. A general note: Quantitative PCR measures a nucleic acid by following its amplification.
For series [3], the system named is spliced Xbp1 mRNA, BiP, ERdj4 expression in SH-SY5Y cells. Kind of series: qRT-PCR of ER stress markers and UPR mediators in p-tau-treated cells. In kind it is cell-based, human. The settings on record: p-tau 0.5 μM plus ligand 5 μM, 24 h.
For series [4], the system named is TNFα, IL1β, IRF3 expression in SH-SY5Y cells. Kind of series: qRT-PCR of pro-inflammatory factors in p-tau-treated cells. The class given is cell-based, human. The settings on record: p-tau 0.5 μM plus ligand 5 μM, 24 h.
The subject of a further series is heparanase. The settings on record: previous report; cited from earlier work.
Series [5] has as its system Xbp1s, P58ipk, ATF4 expression in SH-SY5Y cells. Kind of series: qRT-PCR of ER stress response induced by tunicamycin or thapsigargin. Particulars: 24 h. In kind it is cell-based, human.
The test system of series [6] is p-tau-treated SH-SY5Y cells. Nature of the series: Cell morphology by contrast microscopy. The settings on record: p-tau 0.5 μM plus ligand 1 5 μM, 24 h. The class given is cell-based, human.

Here are results for four compounds from article PMC13386513 (Journal of medicinal chemistry, 2025).

Each structure is given as a SMILES string.

Chain of p-tau (P10636 1-412 isoform P10636-7): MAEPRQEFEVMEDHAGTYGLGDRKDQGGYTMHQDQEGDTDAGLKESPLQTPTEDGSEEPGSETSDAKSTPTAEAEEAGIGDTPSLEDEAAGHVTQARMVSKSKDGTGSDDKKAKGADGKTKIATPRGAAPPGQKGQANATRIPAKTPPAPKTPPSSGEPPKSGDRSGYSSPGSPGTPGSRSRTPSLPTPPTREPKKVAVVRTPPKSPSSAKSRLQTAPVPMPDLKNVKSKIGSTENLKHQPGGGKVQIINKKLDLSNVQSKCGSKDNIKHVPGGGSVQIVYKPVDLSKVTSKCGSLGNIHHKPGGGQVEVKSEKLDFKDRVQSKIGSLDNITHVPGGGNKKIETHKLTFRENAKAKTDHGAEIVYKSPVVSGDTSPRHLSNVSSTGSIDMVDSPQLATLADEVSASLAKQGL

As for `CN1CCc2cccc3c2[C@H]1Cc1ccc(O)c(O)c1-3` [apomorphine, reference compound], the relative viability in series [1] turned out to be 0.7. Besides, the “morphology of p-tau (TEM)” value at p-tau was “reorganization of p-tau from an amorphous structure into more ordered clusters”.

For the compound `COC(=O)[C@]12CCC(C)(C)C[C@H]1C1=CCC3[C@@]4(C)CC[C@H](O)C(C)(C)C4CC[C@@]3(C)C1(C)CC2` (stereo partly drawn) [OAME, oleanolic acid methyl ester, reference compound], in the series with SH-SY5Y cells, the “cytotoxicity of the compound alone” value was “did not exhibit cytotoxicity”.

In the case of `O=C(O)[C@H]1O[C@@H](O[C@H]2[C@H](O)[C@@H](NS(=O)(=O)O)[C@H](OCCNS(=O)(=O)O)O[C@@H]2COS(=O)(=O)O)[C@H](O)[C@@H](O)[C@@H]1O[C@H]1O[C@H](COS(=O)(=O)O)[C@@H](O)[C@H](O)[C@H]1NS(=O)(=O)O` [Compound 2], in series [1], the relative viability is 0.3. The “cytotoxicity of the compound alone” value in the series on SH-SY5Y cells is recorded as “did not exhibit cytotoxicity”. Further, in series [2], the “expression of ATF4, CHOP, GADD34 and TRB3” value is given as “did not reduce”. Further, in series [3], the “expression of spliced Xbp1 mRNA, BiP and ERdj4 (p-tau-induced ER stress response/UPR)” value is given as “did not offer protection”. Besides, the “p-tau-induced inflammatory response (IL1β, TNFα, IRF3 expression)” value in [4] is “did not offer protection”. Moreover, the heparanase inhibition result in the series on heparanase is reported as “potent heparanase inhibitor”.

`COC(=O)[C@]12CCC(C)(C)C[C@H]1C1=CCC3[C@@]4(C)CC[C@H](O[C@@H]5O[C@H](COS(=O)(=O)O)[C@@H](O[C@@H]6O[C@H](C(=O)O)[C@@H](O[C@H]7O[C@H](COS(=O)(=O)O)[C@@H](O)[C@H](O)[C@H]7NS(=O)(=O)O)[C@H](O)[C@H]6O)[C@H](O)[C@H]5NS(=O)(=O)O)C(C)(C)C4CC[C@@]3(C)C1(C)CC2` (stereo partly drawn) [Compound 1, 3β-(2-N-Sulfo-2-deoxy-6-O-sulfo-α-D-glucopyranosyl-(1 → 4)-β-D-glucopyranosyluronate-(1 → 4)-2-N-sulfo-2-deoxy-6-O-sulfo-β-D-glucopyranosyloxy)-methyloleanolate]: in series [1], the relative viability result is given as “around 0.6”. The “cytotoxicity of the compound alone” value in the series with SH-SY5Y cells is reported as “did not exhibit cytotoxicity”. Moreover, in series [2], the “expression of ATF4, CHOP, GADD34 and TRB3” value is recorded as “significantly lowered”. For the same compound, in series [3], the “expression of spliced Xbp1 mRNA, BiP and ERdj4 (p-tau-induced ER stress response/UPR)” value was “strong protective effects”. The “p-tau-induced inflammatory response (IL1β, TNFα, IRF3 expression)” value in [4] was “able to protect cells”. Moreover, the “Tg-induced ER stress response (Xbp1s, P58ipk, ATF4)” value in [5] (Tg 0.5 μM plus ligand 1 5 μM) was “failed to attenuate”. The “Tm-induced ER stress response (Xbp1s, P58ipk, ATF4)” value in [5] (Tm 5 μg/mL plus ligand 1 5 μM) was “failed to attenuate”. Also, the “morphology of p-tau (TEM)” value at p-tau is given as “reorganization of p-tau from an amorphous structure into more ordered clusters”. Further, the “cell density and morphology” value in series [6] was “remarkably recovered cell density and morphology”.
